According to ChEMBL document CHEMBL4033781 (J Med Chem, 2018):
Activity calls are given as the source filed them. No cut-off for these calls is given here.

Key:
[1] = biological target: N+/K+ ATPase alpha-4/beta-1 (Rattus norvegicus, UniProt Q64541); experiment: Inhibition of recombinant rat Na+/K+-ATPase alpha4/beta1 expressed in baculovirus infected insect Sf9 cell membranes using [gamma-32P]ATP as substrate preincubated for 10 mins followed by substrate addition measured after 30 mins in presence of Na+, K+ and Mg2+ by liquid scintillation counting
N+/K+ ATPase alpha-4/beta-1, sequence (Q64541 whole entry, other chains not shown, canonical isoform): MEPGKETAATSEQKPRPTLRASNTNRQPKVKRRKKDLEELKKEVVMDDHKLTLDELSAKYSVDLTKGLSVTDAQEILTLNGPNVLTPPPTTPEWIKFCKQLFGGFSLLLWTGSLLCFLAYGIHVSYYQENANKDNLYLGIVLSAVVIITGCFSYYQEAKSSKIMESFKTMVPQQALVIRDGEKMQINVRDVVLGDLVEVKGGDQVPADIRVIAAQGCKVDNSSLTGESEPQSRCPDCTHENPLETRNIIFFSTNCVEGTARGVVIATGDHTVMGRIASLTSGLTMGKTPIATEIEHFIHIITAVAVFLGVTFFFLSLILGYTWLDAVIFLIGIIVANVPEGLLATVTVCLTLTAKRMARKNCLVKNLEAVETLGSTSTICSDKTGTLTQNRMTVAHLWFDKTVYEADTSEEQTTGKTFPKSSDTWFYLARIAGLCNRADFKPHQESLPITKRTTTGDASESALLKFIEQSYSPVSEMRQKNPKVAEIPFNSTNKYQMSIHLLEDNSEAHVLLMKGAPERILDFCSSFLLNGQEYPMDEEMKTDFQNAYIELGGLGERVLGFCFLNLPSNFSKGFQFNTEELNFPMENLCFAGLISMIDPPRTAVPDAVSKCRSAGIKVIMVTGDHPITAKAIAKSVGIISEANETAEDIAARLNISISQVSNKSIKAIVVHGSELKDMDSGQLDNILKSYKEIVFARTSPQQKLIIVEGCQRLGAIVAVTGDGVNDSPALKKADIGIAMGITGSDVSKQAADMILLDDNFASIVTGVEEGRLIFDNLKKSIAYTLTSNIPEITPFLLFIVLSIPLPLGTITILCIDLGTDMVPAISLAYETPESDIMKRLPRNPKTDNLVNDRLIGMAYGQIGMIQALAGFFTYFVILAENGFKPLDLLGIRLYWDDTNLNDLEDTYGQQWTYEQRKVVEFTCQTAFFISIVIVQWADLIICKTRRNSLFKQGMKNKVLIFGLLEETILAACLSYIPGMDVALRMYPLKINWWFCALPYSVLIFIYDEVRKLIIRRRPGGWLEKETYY
How it was run: (§1)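 Rat α/β1 isoforms were expressed in baculovirus-infected Sf9 cells (72 h, 27 °C), washed in 10 mM imidazole-HCl pH 7.5 with 1 mM EGTA, and homogenised. Homogenates were assayed in 120 mM NaCl, 30 mM KCl, 3 mM MgCl₂, 0.2 mM EGTA and 30 mM Tris-HCl pH 7.4. Reactions were started with 2 mM γ[³²P]-ATP (final) and run 30 min at 37 °C. Released ³²Pi was extracted as phosphomolybdate into isobutanol and scintillation counted. IC50 came from single-site dose–response fits.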

[2] = biological target: T1, Voltage-gated inwardly rectifying potassium channel KCNH2 (Homo sapiens, UniProt Q12809); experiment: Displacement of Tracer Red from human ERG expressed in cell membranes by fluorescence polarization assay
T1 sequence (Q12809 whole entry): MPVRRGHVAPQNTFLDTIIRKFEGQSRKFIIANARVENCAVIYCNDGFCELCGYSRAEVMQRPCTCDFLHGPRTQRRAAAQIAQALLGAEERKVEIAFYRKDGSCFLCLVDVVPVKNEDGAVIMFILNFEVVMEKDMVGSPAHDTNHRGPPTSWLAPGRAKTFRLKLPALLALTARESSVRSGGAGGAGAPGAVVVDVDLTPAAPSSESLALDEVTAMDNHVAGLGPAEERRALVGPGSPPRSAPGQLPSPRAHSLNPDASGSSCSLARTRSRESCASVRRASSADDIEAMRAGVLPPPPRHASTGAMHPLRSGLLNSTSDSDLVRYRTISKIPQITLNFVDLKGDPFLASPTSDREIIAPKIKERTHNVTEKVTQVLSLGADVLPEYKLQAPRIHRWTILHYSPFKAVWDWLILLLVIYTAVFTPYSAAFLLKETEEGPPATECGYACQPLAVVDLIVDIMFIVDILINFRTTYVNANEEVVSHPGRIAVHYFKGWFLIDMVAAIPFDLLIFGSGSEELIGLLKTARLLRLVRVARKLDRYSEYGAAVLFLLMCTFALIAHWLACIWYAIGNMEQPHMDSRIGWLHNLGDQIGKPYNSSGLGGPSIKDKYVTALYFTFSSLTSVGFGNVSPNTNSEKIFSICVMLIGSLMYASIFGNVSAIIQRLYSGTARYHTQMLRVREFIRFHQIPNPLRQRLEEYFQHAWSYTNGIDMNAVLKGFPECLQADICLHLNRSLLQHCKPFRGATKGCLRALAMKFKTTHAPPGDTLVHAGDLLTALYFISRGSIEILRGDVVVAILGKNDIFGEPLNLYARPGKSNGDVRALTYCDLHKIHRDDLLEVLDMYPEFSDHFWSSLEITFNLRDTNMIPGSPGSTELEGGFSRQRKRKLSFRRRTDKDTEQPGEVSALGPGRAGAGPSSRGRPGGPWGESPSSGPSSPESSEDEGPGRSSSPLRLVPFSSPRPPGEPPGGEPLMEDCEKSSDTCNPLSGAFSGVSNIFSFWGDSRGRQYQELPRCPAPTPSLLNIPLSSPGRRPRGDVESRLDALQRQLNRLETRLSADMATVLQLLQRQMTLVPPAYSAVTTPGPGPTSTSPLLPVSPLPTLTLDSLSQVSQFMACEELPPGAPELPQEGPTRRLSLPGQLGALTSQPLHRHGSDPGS
How it was run: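 Competitive fluorescence polarization binding assay using membranes from cells stably expressing hERG, measuring displacement of a fluorescently tagged hERG ligand. Test compounds were run at concentrations up to 60 μM.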

[3] = biological target: Na+/K+ ATPase alpha-1/beta-1 (Rattus norvegicus, UniProt P06685+P07340); experiment: Inhibition of recombinant rat Na+/K+-ATPase alpha1/beta1 expressed in baculovirus infected insect Sf9 cell membranes using [gamma-32P]ATP as substrate preincubated for 20 mins followed by substrate addition measured after 30 mins by liquid scintillation counting
How it was run: as §1, with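 “counted. Activity was taken as the 1 mM ouabain-sensitive fraction.” for “counted.”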

[4] = biological target: T1, Voltage-gated inwardly rectifying potassium channel KCNH2; experiment: Displacement of Tracer Red from human ERG expressed in cell membranes up to 60 uM by fluorescence polarization assay
How it was run: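 Competitive fluorescence polarization displacement of a fluorescently tagged hERG ligand used membranes from cells stably expressing hERG. Compounds were tested up to 60 μM.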

[5] = biological target: Na+/K+ ATPase alpha-2/beta-1 (Rattus norvegicus, UniProt P06686+P07340); experiment: Inhibition of recombinant rat Na+/K+-ATPase alpha2/beta1 expressed in baculovirus infected insect Sf9 cell membranes using [gamma-32P]ATP as substrate preincubated for 20 mins followed by substrate addition measured after 30 mins by liquid scintillation counting; how it was run: as §1
[6] = biological target: Na+/K+ ATPase alpha-3/beta-1 (Rattus norvegicus, UniProt P06687+P07340); experiment: Inhibition of recombinant rat Na+/K+-ATPase alpha3/beta1 expressed in baculovirus infected insect Sf9 cell membranes using [gamma-32P]ATP as substrate preincubated for 20 mins followed by substrate addition measured after 30 mins by liquid scintillation counting; how it was run: as §1
[7] = biological target: Sodium/potassium-transporting ATPase subunit alpha-4 (Rattus norvegicus) (UniProt Q64541); experiment: Inhibition of Na+/K+-ATPase alpha4 in Long Evans rat cauda epididymis sperm assessed as reduction in sperm progressive motility at 10^-12 to 10^-4 M after 1 hr by SYTO staining based microscopic method
Sodium/potassium-transporting ATPase subunit alpha-4 (Rattus norvegicus), sequence (Q64541 whole entry): as the sequence (Q64541 whole entry, other chains not shown, canonical isoform) above

[8] = biological target: Sodium/potassium-transporting ATPase subunit alpha-4 (Rattus norvegicus) (UniProt Q64541); experiment: Inhibition of Na+/K+-ATPase alpha4 in Long Evans rat cauda epididymis sperm assessed as reduction in sperm straight line velocity at 10^-12 to 10^-4 M after 1 hr by SYTO staining based microscopic method
[9] = biological target: Sodium/potassium-transporting ATPase subunit alpha-4 (Rattus norvegicus) (UniProt Q64541); experiment: Inhibition of Na+/K+-ATPase alpha4 in Long Evans rat cauda epididymis sperm assessed as reduction in sperm curvilinear velocity at 10^-12 to 10^-4 M after 1 hr by SYTO staining based microscopic method
[10] = biological target: Sodium/potassium-transporting ATPase subunit alpha-4 (Rattus norvegicus) (UniProt Q64541); experiment: Inhibition of Na+/K+-ATPase alpha4 in Long Evans rat cauda epididymis sperm assessed as reduction in sperm average path velocity at 10^-12 to 10^-4 M after 1 hr by SYTO staining based microscopic method
[11] = biological target: Sodium/potassium-transporting ATPase subunit alpha-4 (Rattus norvegicus) (UniProt Q64541); experiment: Inhibition of Na+/K+-ATPase alpha4 in Long Evans rat cauda epididymis sperm assessed as reduction in sperm average path linearity at 10^-12 to 10^-4 M after 1 hr by SYTO staining based microscopic method
[12] = biological target: Sodium/potassium-transporting ATPase subunit alpha-4 (Rattus norvegicus) (UniProt Q64541); experiment: Inhibition of Na+/K+-ATPase alpha4 in Long Evans rat cauda epididymis sperm assessed as reduction in sperm beat cross frequency at 10^-12 to 10^-4 M after 1 hr by SYTO staining based microscopic method
[13] = biological target: Sodium/potassium-transporting ATPase subunit alpha-4 (Rattus norvegicus) (UniProt Q64541); experiment: Inhibition of Na+/K+-ATPase alpha4 in Long Evans rat cauda epididymis sperm assessed as reduction in sperm motility at 10^-8 M preincubated for 1 hr followed by compound washout measured up to 2 hrs by SYTO staining based microscopic method
How it was run: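 Rat cauda epididymal sperm in modified Tyrode's medium were treated with or without compound. Motility was measured by SYTO 21/CASA before and after three washes in modified Tyrode's medium, at times up to 2 h. Values are mean ± SEM of three determinations.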

MCF7 = experiment: Antiproliferative activity against human MCF7 cells up to 100 uM after 72 hrs by AlamarBlue assay; assay type: cell-based; conditions: mcf7, 72 h
[14] = biological target: Sodium/potassium-transporting ATPase subunit alpha-4 (Rattus norvegicus) (UniProt Q64541); experiment: Inhibition of Na+/K+-ATPase alpha4 in Long Evans rat cauda epididymis sperm assessed as reduction in total sperm motility at 10^-12 to 10^-4 M after 1 hr by SYTO staining based microscopic method

## C[C@@H]1O[C@@H](O[C@H]2C[C@H]3OC(C)(C)OC[C@]34[C@H]3[C@H](O)C[C@]5(C)[C@@H](C6=CC(=O)OC6)CC[C@]5(O)[C@@H]3CC[C@]4(O)C2)[C@@H]2OC(C)(C)O[C@@H]2[C@H]1O
[1]
  IC50: 4 to 4.3 nM

## C[C@@H]1O[C@@H](O[C@H]2C[C@@H](O)[C@]3(CO)[C@H]4[C@H](O)C[C@]5(C)[C@@H](C6=CC(=O)OC6)CC[C@]5(O)[C@@H]4CC[C@]3(O)C2)[C@H](O)[C@H](O)[C@H]1O [OUABAIN]
[2]
  IC50: 5800 nM

## C[C@]12C[C@@H](O)[C@H]3[C@@H](CC[C@]4(O)C[C@@H](O)C[C@@H](O)[C@]34CO)[C@@]1(O)CC[C@@H]2c1cn(Cc2ccc(F)cc2)nn1
[1]
  IC50: 32 to 49 nM

## COCO[C@@H]1[C@H]2OC(C)(C)O[C@H]2[C@H](O[C@H]2C[C@H]3OC(C)(C)OC[C@]34[C@@H]3[C@@H](CC[C@]4(O)C2)[C@@]2(O)CC[C@H](C(O)CO)[C@@]2(C)C[C@H]3OCOC)O[C@H]1C (mixture of isomers)
[1]
  IC50: 2100 to 3700 nM

## COCO[C@H]1C[C@H]2OC(C)(C)OC[C@]23[C@@H]2[C@@H](CC[C@]3(O)C1)[C@@]1(OCOC)CC[C@H](C#N)[C@@]1(C)C[C@H]2OCOC
[1]
  IC50: 16000 to 37000 nM

## C#CC(O)[C@H]1CC[C@]2(OCOC)[C@@H]3CC[C@]4(O)C[C@@H](OCOC)C[C@H]5OC(C)(C)OC[C@]54[C@H]3[C@H](OCOC)C[C@]12C (mixture of isomers)
[1]
  IC50: 10 to 60 nM

## C[C@@H]1O[C@@H](O[C@H]2C[C@@H](O)[C@]3(CO)[C@H]4[C@H](O)C[C@]5(C)[C@@H](C(O)c6cn(Cc7ccccc7)nn6)CC[C@]5(O)[C@@H]4CC[C@]3(O)C2)[C@H](O)[C@H](O)[C@H]1O (mixture of isomers)
[1]
  IC50: 1200 to 1500 nM

## COCO[C@H]1C[C@H]2OC(C)(C)OC[C@]23[C@@H]2[C@@H](CC[C@]3(O)C1)[C@@]1(OCOC)CC[C@H](c3cn(Cc4ccccc4)nn3)[C@@]1(C)C[C@H]2OCOC
[1]
  IC50: 5 to 6.9 nM

## C[C@]12C[C@@H](O)[C@H]3[C@@H](CC[C@]4(O)C[C@@H](O)C[C@@H](O)[C@]34CO)[C@@]1(O)CC[C@@H]2c1cn(Cc2ccc(Cl)cc2)nn1
[1]
  IC50: 32 to 43 nM

## COCO[C@@H]1[C@H]2OC(C)(C)O[C@H]2[C@H](O[C@H]2C[C@H]3OC(C)(C)OC[C@]34[C@@H]3[C@@H](CC[C@]4(O)C2)[C@@]2(O)CC[C@H](C(O)c4cn(Cc5ccc(F)cc5)nn4)[C@@]2(C)C[C@H]3OCOC)O[C@H]1C (mixture of isomers)
[1]
  IC50: 12 to 70 nM

## COCO[C@H]1C[C@H]2OC(C)(C)OC[C@]23[C@@H]2[C@@H](CC[C@]3(O)C1)[C@@]1(OCOC)CC[C@H](CO)[C@@]1(C)C[C@H]2OCOC
[3]
  IC50: > 100000 nM
[4]
  inhibition (INH): Not Active
[5]
  IC50: 6600 nM
[6]
  IC50: > 100000 nM
[7]
  inhibition: Active
[8]
  inhibition: Active
[9]
  inhibition: Active
[10]
  inhibition: Active
[11]
  inhibition: Active
[12]
  inhibition: Active
[13]
  inhibition: Active
MCF7
  Activity: Non-Toxic
[14]
  inhibition: Active

## COCO[C@@H]1[C@H]2OC(C)(C)O[C@H]2[C@H](O[C@H]2C[C@H]3OC(C)(C)OC[C@]34[C@@H]3[C@@H](CC[C@]4(O)C2)[C@@]2(O)CC[C@H](C#N)[C@@]2(C)C[C@H]3OCOC)O[C@H]1C
[1]
  IC50: 33 to 62 nM

## COCO[C@H]1C[C@H]2OC(C)(C)OC[C@]23[C@@H]2[C@@H](CC[C@]3(O)C1)[C@@]1(OCOC)CC[C@H](/C=N/O)[C@@]1(C)C[C@H]2OCOC
[1]
  IC50: 1.4 to 2.9 nM

## COCO[C@H]1C[C@H]2OC(C)(C)OC[C@]23[C@@H]2[C@@H](CC[C@]3(O)C1)[C@@]1(OCOC)CC[C@H](C(=O)O)[C@@]1(C)C[C@H]2OCOC
[1]
  IC50: 39 to 77 nM

## COCO[C@H]1C[C@H]2OC(C)(C)OC[C@]23[C@@H]2[C@@H](CC[C@]3(O)C1)[C@@]1(OCOC)CC[C@H](C(O)C(F)(F)F)[C@@]1(C)C[C@H]2OCOC (mixture of isomers)
[1]
  IC50: 5600 to 5900 nM

## COCO[C@@H]1[C@H]2OC(C)(C)O[C@H]2[C@H](O[C@H]2C[C@H]3OC(C)(C)OC[C@]34[C@@H]3[C@@H](CC[C@]4(O)C2)[C@@]2(O)CC[C@H](CO)[C@@]2(C)C[C@H]3OCOC)O[C@H]1C
[3]
  IC50: > 100000 nM
[4]
  inhibition (INH): Not Active
[5]
  IC50: > 100000 nM
[6]
  IC50: > 100000 nM
[7]
  inhibition: Active
[8]
  inhibition: Active
[9]
  inhibition: Active
[10]
  inhibition: Active
[11]
  inhibition: Active
[12]
  inhibition: Active
[13]
  inhibition: Active
MCF7
  Activity: Non-Toxic
[14]
  inhibition: Active

## C[C@@H]1O[C@@H](O[C@H]2C[C@@H](O)[C@]3(CO)[C@H]4[C@H](O)C[C@]5(C)[C@@H](C(O)c6cn(Cc7ccc(F)cc7)nn6)CC[C@]5(O)[C@@H]4CC[C@]3(O)C2)[C@H](O)[C@H](O)[C@H]1O (mixture of isomers)
[1]
  IC50: 13 to 44 nM

## COCO[C@@H]1[C@H]2OC(C)(C)O[C@H]2[C@H](O[C@H]2C[C@H]3OC(C)(C)OC[C@]34[C@@H]3[C@@H](CC[C@]4(O)C2)[C@@]2(O)CC[C@H](C=O)[C@@]2(C)C[C@H]3OCOC)O[C@H]1C
[1]
  IC50: 4.9 to 7.1 nM

## COc1ccc(-c2cn(C[C@H]3CC[C@]4(O)[C@@H]5CC[C@]6(O)C[C@@H](O)C[C@@H](O)[C@]6(CO)[C@H]5[C@H](O)C[C@]34C)nn2)cc1
[1]
  IC50: 15000 to 39000 nM
